Measurements reported in ChEMBL document CHEMBL1687872, “Synthesis, molecular docking and binding studies of selective serotonin transporter inhibitors” (Eur J Med Chem, 2011).
pKi: −log10 of the molar value.

How the values were obtained:
[1] = Displacement of [3H]-paroxetine from SERT in rabbit cortical membrane; type: cell membranes, Oryctolagus cuniculus
Outline: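 Competition against [3H]paroxetine (Kd 56.00 pM) on rabbit frontal cortex membranes, in duplicate, at least seven test concentrations from ethanol stocks diluted in Tris-HCl saline buffer; filtration and scintillation counting; Ki calculated by Cheng-Prusoff, mean ± s.e.m. of three independent experiments.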

[2] = Displacement of [3H]-Nisoxetine from NET in rabbit cortical membrane; type: cell membranes, Oryctolagus cuniculus
[3] = Displacement of [3H]-WIN 35,428 from DAT in rabbit striatal membrane; type: cell membranes, Oryctolagus cuniculus, Striatum
Outline: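 Rabbit striatal membranes (0.2 mg protein) in 50 mM Tris-HCl pH 7.4, 120 mM NaCl, 5 mM KCl with 0.5–2 nM [3H]WIN 35,428 (Kd 6.1 nM), 2 h at 4 °C; dopamine defines nonspecific binding; filtration over polyethylenimine-soaked GF/C filters, scintillation counting; ≥7 concentrations; Ki via Cheng-Prusoff, mean ± s.e.m. of three experiments in duplicate.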

Oryctolagus cuniculus [4] = species on record: Oryctolagus cuniculus; assay: Ratio of Ki for NET in rabbit cortical membrane to Ki for SERT in rabbit cortical membrane; type: cell membranes
Outline: (§1)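 Ratio of the radioligand-binding Ki values from rabbit membranes: DAT ([3H]WIN 35,428, striatum) or NET ([3H]nisoxetine, cortex) Ki divided by SERT ([3H]paroxetine, cortex) Ki.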

Oryctolagus cuniculus [5] = species on record: Oryctolagus cuniculus; assay: Ratio of Ki for DAT in rabbit striatal membrane to Ki for SERT in rabbit cortical membrane; type: cell membranes; outline: as §1

Row | Compound | pKi [1] | pKi [2] | pKi [3] | Ratio Ki (Oryctolagus cuniculus [4]) | Ratio Ki (Oryctolagus cuniculus [5])
1 | Fc1ccc(CO/N=C2/CNCCC2c2ccc(C(F)(F)F)cc2)cc1 (configuration not stated) | 7.01 | 5.03 | < 4.00 | 96 | > 1000
2 | Fc1ccc(CO/N=C2/CNCCC2c2ccc(F)cc2)cc1 (racemic) | 7.54 | 4.87 | 5.02 | 466 | 329
3 | Fc1ccc(CO/N=C2\CNCCC2c2ccc(F)cc2)cc1 (racemic) | 6.51 | – | 5.50 | – | 10
4 | Fc1ccc(C2CCNC/C2=N/OCc2ccc(C(F)(F)F)cc2)cc1 (racemic) | 7.01 | 4.71 | < 4.00 | 198 | > 1000
5 | Fc1ccc(C2CCNC/C2=N\OCc2ccc(C(F)(F)F)cc2)cc1 (racemic) | 6.86 | – | 5.21 | – | 45
6 | Fc1ccc(C2CCNC/C2=N/OCc2ccccc2Cl)cc1 (racemic) | 7.65 | 4.95 | 4.89 | 496 | 571
7 | Fc1ccc(C2CCNC/C2=N\OCc2ccccc2Cl)cc1 (racemic) | 7.09 | – | 5.42 | – | 47
8 | Fc1ccc(CO/N=C2\CNCCC2c2ccc(C(F)(F)F)cc2)cc1 (racemic) | 6.40 | – | 5.55 | – | 7
9 | FC(F)(F)c1ccc(C2CCNC/C2=N/OCc2ccccc2Cl)cc1 (racemic) | 7.99 | 5.00 | < 4.00 | 972 | > 9000
10 | FC(F)(F)c1ccc(C2CCNC/C2=N\OCc2ccccc2Cl)cc1 (racemic) | 7.02 | – | 5.38 | – | 43
11 | CNCCC(Oc1ccccc1OC)c1ccccc1 (configuration not stated) [NISOXETINE] | – | 8.46 | – | – | –
12 | Fc1ccc([C@@H]2CCNC[C@H]2COc2ccc3c(c2)OCO3)cc1 [PAROXETINE] | 9.51 | 7.10 | 6.11 | 258 | 2480
13 | CNCC[C@@H](Oc1ccc(C(F)(F)F)cc1)c1ccccc1 [R-FLUOXETINE] | 8.24 | 6.22 | 5.40 | 105 | 670
14 | Fc1ccc(C(OCCN2CCN(CCCc3ccccc3)CC2)c2ccc(F)cc2)cc1 [VANOXERINE] | – | – | 8.82 | – | –
